A selection: hits, their analogues and other compounds. The true share with any hit is near 1.6%.
Neddylation inh: cullin neddylation inhibition. P61081+Q13564. TR-FRET cullin neddylation, biochemical. calls only at 25 µM. 0.58% of 360,000 active. AID 651699; in the data active means inhibition above about 36%
procasp3 activ: activators of human procaspase-3 | P42574 | recombinant procaspase-3 D3A, Ac-DEVD-pNA absorbance 405 nm | activation, % at 8.5 µM | 0.11% of 330,000 active | AID 463141;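 active means activation above the mean of all tested compounds plus 3 SD, cut at about 21% in these data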;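 further: 0% = DMSO alone and 100% = DMSO wells spiked with extra 5 µM PC-3 D3A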
Target sequence (P42574 whole entry D9A/D28A/D175A): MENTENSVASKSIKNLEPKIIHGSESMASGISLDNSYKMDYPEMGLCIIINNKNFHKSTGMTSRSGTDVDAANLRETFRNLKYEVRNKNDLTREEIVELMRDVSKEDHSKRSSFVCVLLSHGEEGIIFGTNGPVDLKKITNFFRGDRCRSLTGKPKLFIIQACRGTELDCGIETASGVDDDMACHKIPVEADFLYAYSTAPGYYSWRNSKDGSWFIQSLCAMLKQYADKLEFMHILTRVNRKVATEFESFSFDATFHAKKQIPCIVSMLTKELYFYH
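System: Procaspase-3 D3A mutant. Medium: Zinc-free 300 mM NaCl, 50 mM HEPES, 0.01% Triton X-100. Schedule: 1 h preincubation plus 2 h reaction at 25 °C. Measured by: 405 nm absorbance of p-nitroaniline, reads at 0 and 120 min. Read-out: percent activation relative to control range.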
KLK7 zymogen act: proKLK7 (human) activation, primary screen | purified proKLK7, EDANS-DABCYL substrate fluorescence; 100% is mature enzyme control, 0% vehicle | activation, % at 7 µM | 0.9% of 370,000 active | AID 652039;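 active means activation above the mean of all tested compounds plus 3 SD, computed per campaign excluding outliers beyond control limits, cut at about 13% in these data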
Target sequence (P49862 whole entry, looked up): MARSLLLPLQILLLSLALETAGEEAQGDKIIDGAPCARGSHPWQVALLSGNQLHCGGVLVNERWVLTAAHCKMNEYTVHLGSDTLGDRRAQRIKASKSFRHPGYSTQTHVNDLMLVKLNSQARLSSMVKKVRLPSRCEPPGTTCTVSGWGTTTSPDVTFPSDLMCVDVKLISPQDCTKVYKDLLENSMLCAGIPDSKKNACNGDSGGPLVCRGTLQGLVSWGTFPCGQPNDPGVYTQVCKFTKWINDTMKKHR
proCasp7 act: counter-screen: procaspase-7 (human) activation. AID 463210. recombinant procaspase-7, Ac-DEVD-pNA absorbance 405 nm; D23A/D198A/D206A triple mutant, cannot self-cleave; scale: DMSO 0, 5 µM enzyme 100. P55210. activation, % at 8.5 µM. 0.093% of 330,000 active;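 active means percent activation above the screen-wide mean plus 3 SD, cut at about 25% in these data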
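Replicates: singlicate. Assay system: Procaspase-7 triple mutant (PC-7 D3A). Signal: 405 nm absorbance of p-nitroaniline. Times: 1 h preincubation, 2 h reaction. Buffer or medium: Zinc-free HEPES pH 7.4 with 300 mM NaCl, 0.01% Triton X-100. Also added: DEVD-pNA substrate. Benchmarks: DMSO wells as 0%, DMSO with 5 µM added PC-7 as 100%.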
PC3 dual counter: activates human procaspase-3, dual activator counter-screen; shares compounds with proCasp7 act; recombinant PC-3 D3A, Ac-DEVD-pNA absorbance 405 nm; aspartates 9, 28, 175 changed to alanine; 100% = enzyme control; activation, % at 8.5 µM; 290 tested, under 10 active; AID 493114;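 active means mean percent activation across triplicates above a set limit taken from the earlier primary procaspase-3 screen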;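 further: 0% = DMSO wells and 100% = DMSO wells with 5 µM added PC-3 D3A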
Procasp7 act: confirmation of dual procaspase activators: human procaspase-7 activation; shares compounds with proCasp7 act; 290 tested, under 10 active; recombinant procaspase-7, Ac-DEVD-pNA absorbance 405 nm; D23A/D198A/D206A mutant that cannot self-cleave; activation, % at 8.5 µM;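 active means mean activation above a set limit carried over from the earlier primary screen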;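 further: 0% = DMSO only and 100% = DMSO with added 5 µM PC-7 enzyme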
Active calls of the source: *; i = inactive; / = not tested or not shown; + = active, no number.

SMILES	Neddylation inh	procasp3 activ	KLK7 zymogen act	proCasp7 act	PC3 dual counter	Procasp7 act
O=C(O)c1ccc2c(c1)C(=O)N(c1cc([N+](=O)[O-])ccn1)C2=O	i	12.3	-0.2	3.9	/	/
Cc1ccccc1NC(=O)N(C)[C@H]1C[C@H]2c3[nH]c4c(-c5ccc6c(c5)OCO6)cccc4c3CCN2C[C@H]1[C@H](C)O	/	/	-0.1	/	/	/
N#Cc1c(-c2ccccc2F)cc(-c2cccnc2)nc1N	/	-4.2	8.6	5.2	/	/
CCOC(=O)/C(C#N)=C/Nc1cc(OC)ccc1OC	i	94.9*	-0.9	86.6*	9.1	5.6
O=C1C2C3C=CC(C4CC34)C2C(=O)N1/N=C/c1cccs1 (stereo not given)	i	4.4	-0.4	-1.0	/	/
N=c1cc(C2(O)CCCCC2)n2c(nc3ccccc32)s1	i	4.1	0.0	-11.8	/	/
C[C@@H]1C(c2cccc(Cl)c2)=NN(c2ccccc2)[C@H]1C(=O)N1CCOC1=O	i	6.9	6.2	30.3*	-30.1	-36.5
O=C(NNC(=O)c1cc2cc3ccccc3nc2s1)c1cccc(C(F)(F)F)c1	i	0.0	0.6	26.0*	-23.0	-19.1
Cc1c(OCC(=O)NCc2ccccn2)ccc2c3c(c(=O)oc12)CCCC3	i	2.4	-0.5	2.6	/	/
Cc1cccc(C2=NN(c3ccc(Br)cc3)[C@@H](C(=O)N3CCOC3=O)[C@@H]2c2ccccc2)c1	i	20.2	/	32.1*	-29.8	-33.4
COc1ccc(CC(=O)Nc2nn(C)c3nc4c(C)cccc4cc23)cc1	i	22.8*	-2.5	40.4*	-29.5	-35.1
CCCCn1c(N)c(N(CCOC)C(=O)CC(NC(=O)c2ccccc2Cl)c2ccccc2)c(=O)[nH]c1=O (stereo not given)	i	/	1.0	/	/	/
CN1CC=C2C(C#N)=C(N)C(C#N)(C#N)[C@H](c3cccs3)[C@H]2C1	i	-11.7	/	-2.4	/	/
O=C1CCC(NC(=O)Cc2ccccc2)C(=O)N1 (stereo not given)	/	/	-0.4	/	/	/
Cc1ccc(O)c(C(=O)c2cc(C#N)c(=O)n(-c3c(C)n(C)n(-c4ccccc4)c3=O)c2)c1	i	9.4	1.6	3.3	/	/
CN(C)C(CNC(=O)c1ccc(Br)cc1)c1ccco1 (stereo not given)	i	4.3	0.1	5.0	/	/
CCOc1ccc(NC(=O)CSc2ccc(-c3cccnc3)nn2)cc1	i	4.0	0.3	10.6	/	/
Cc1ccc2sc(NC(=O)CSc3nc(C)cc(C)c3C#N)nc2c1	i	18.1	-7.6	42.1*	-29.8	-36.1
O=C(NCCN1CCCC1)C1CCC(=O)N(CCCN2CCOCC2)C1 (stereo not given)	i	0.1	0.1	44.8*	0.8	0.5
O=C(Nc1sc2c(c1C(=O)NCC1CCCO1)CCCC2)c1cccs1 (stereo not given)	i	16.4	1.0	36.7*	1.4	-1.9
O=C(NNC(=O)C1CC(c2cccnc2)=NO1)Nc1ccccc1F (stereo not given)	i	-2.8	0.5	26.1*	1.1	3.0
Cc1cccc(C)c1NC(=O)c1cc(S(=O)(=O)N2CCC3(CC2)OCCO3)ccc1F	i	/	0.3	/	/	/
Cc1ccccc1NC(=O)c1cnn(-c2ccccc2)c1C	i	4.2	0.2	34.5*	1.4	1.2
O=C1c2ccccc2NC2(CCCC2)N1N=C1CCCC1	/	-0.8	8.5	-6.2	/	/
CCOC(=O)c1c(NC(=O)COC(=O)c2ccccc2NC)sc(C(=O)N(C)C)c1C	/	6.5	-7.2	29.0*	-28.1	-31.8
SMILES	Neddylation inh	procasp3 activ	KLK7 zymogen act	proCasp7 act	PC3 dual counter	Procasp7 act
Cc1ccc(Cn2c(=O)c3cccnc3n(CC(=O)Nc3cccc(C(F)(F)F)c3)c2=O)cc1	i	0.9	0.0	41.5*	-1.1	-1.3
COc1ccc(CCn2c(=N)c(C(=O)NCc3ccco3)cc3c(=O)n4ccccc4nc32)cc1OC	i	/	-2.0	/	/	/
COc1ccc(-c2c(-c3ccc(C#N)cc3)oc(=O)c3cc(OC)c(OC)cc23)cc1	i	15.3	-13.6	26.3*	-3.6	-5.6
COc1ccc(-c2ccc3c(N)c(C(=O)c4cccc(OC)c4)sc3n2)cc1	i	-12.0	1.7	-53.9	/	/
CCOC(=O)c1ccc(N2C=C(C(=O)OC)C(c3ccc(OC)c(O)c3)C(C(=O)OC)=C2)cc1	i	8.6	-0.6	11.1	/	/
Nc1c(S(=O)(=O)c2cccs2)c2nc3ccccc3nc2n1Cc1ccccc1	/	44.3*	-26.8	54.7*	-29.4	-35.5
CC1CC(C)CN(C(=O)COC(=O)c2ccc(Cl)nc2)C1 (stereo not given)	i	/	0.3	/	/	/
CN(C(=O)c1ccccn1)c1nnc(-c2cnccn2)s1	i	1.8	9.4	10.0	/	/
Oc1cccc(Nc2c3ccccc3nc3ccccc23)c1	i	-12.2	2.4	-8.9	/	/
COc1ccc(/C=N/n2nnnc2N)c(OC)c1	i	/	-0.8	/	/	/
CCn1c(=NC(=O)C2COc3ccccc3O2)sc2c(OC)ccc(OC)c21 (stereo not given)	i	5.8	-0.6	35.7*	1.7	2.4
CCOC(=O)N1CCN(C(=O)Nc2cccc3ccccc23)CC1	i	-3.7	-12.9	-5.4	/	/
Cc1ccc2nc(-c3ccc(NS(=O)(=O)c4ccccc4)cc3)sc2c1	/	22.6*	-23.5	51.7*	3.8	2.5
COc1ccc(C(=O)N/N=C/c2c(CO)cnc(C)c2O)cc1	/	4.2	-30.2	7.6	/	/
CC1CCN(C(=O)c2[nH]cnc2C(=O)N[C@@H](C)c2ccccc2)CC1	i	5.7	0.0	11.3	/	/
CCOC(=O)c1ccc2nc(NC(=O)c3ccco3)sc2c1	/	24.2*	-0.1	30.3*	-29.4	-36.4
CSc1nnc(-c2cc3c(s2)-c2ccccc2CC3)o1	/	-28.5	-152.4	32.5*	-27.5	-27.8
O=C1C(Cl)=C(NCCc2ccccc2)C(=O)N1CCc1ccccc1	i	3.8	-1.5	33.4*	-12.2	-6.4
COc1cccc2cc(-c3nc(-c4cccs4)cs3)c(=O)oc12	+	16.6	-2.8	65.4*	13.1	4.1
COc1ccc2c(c1OC)C(=O)OC2CC(=O)c1ccc(N(C)C)cc1 (stereo not given)	i	44.1*	-1.2	41.3*	40.9*	29.7*
COc1cc(Cn2c(N)c(C#N)c3nc4ccccc4nc32)cc(OC)c1	/	91.3*	-50.2	84.9*	-29.0	-34.9
CCN(CC)C(=O)COc1ccc2c3c(c(=O)oc2c1C)CCCC3	/	4.5	1.5	-4.8	/	/
C[C@@H]1C(c2cccc(Cl)c2)=NN(c2ccc(Br)cc2)[C@H]1C(=O)N1CCOC1=O	i	21.9*	/	28.7*	-30.1	-36.0
CCOC(=O)CC(=O)CSc1ccc2nnc(-c3cccc(F)c3)n2n1	i	-0.9	0.8	-0.4	/	/

Screening results (PubChem)
